In assay [1] the target is T1, Cysteinyl leukotriene receptor 1 (Cavia porcellus) (UniProt Q2NNR5).
T1 sequence (whole entry): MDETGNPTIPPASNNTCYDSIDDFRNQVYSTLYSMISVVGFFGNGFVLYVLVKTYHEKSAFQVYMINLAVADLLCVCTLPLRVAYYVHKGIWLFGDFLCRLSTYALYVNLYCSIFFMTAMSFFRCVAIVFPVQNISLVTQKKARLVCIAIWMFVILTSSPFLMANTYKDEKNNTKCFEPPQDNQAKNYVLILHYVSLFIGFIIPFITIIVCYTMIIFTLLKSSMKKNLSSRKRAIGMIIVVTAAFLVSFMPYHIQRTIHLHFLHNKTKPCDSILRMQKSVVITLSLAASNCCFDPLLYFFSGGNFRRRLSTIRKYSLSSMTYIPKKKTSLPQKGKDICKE
Nature of the assay: Dissociation constant (KB) versus Cysteinyl leukotriene D4 receptor was evaluated in vitro in isolated guinea pig tracheal strips.

Assay [2] deals with Cavia porcellus. Kind of assay: Compound (50 mg/kg, intraperitoneally) was tested in spontaneously breathing, conscious guinea pigs challenged with aerosolized LTD4 (60-min pretreatment). In kind it is functional.
The species entered for assay [3] is Cavia porcellus. Kind of assay: Inhibition of the leukotriene D4 (LTD4)-induced contraction of guinea pig tracheal spirals at 10 uM concentration. As to conditions: Trachea. In kind it is functional. In outline: (§1)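 Guinea pig tracheal spirals were split into paired sections in 10 mL baths of modified Krebs at 37 °C, gassed with 95% O₂/5% CO₂, under 2 g resting tension. After 60 min equilibration (washes every 15 min), reproducible contractions to 8 nM LTD₄ or 8 nM LTE₄ were obtained. Compound was added for 10 min, then agonist challenge repeated; percent inhibition is relative to the vehicle-treated paired section.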

Assay [4] deals with T1, Cysteinyl leukotriene receptor 1 (Cavia porcellus). Nature of the assay: Dissociation constant (KB) […] was evaluated in vitro in isolated guinea pig tracheal strips.
For assay [5], the species on record is Cavia porcellus. Nature of the assay: Percent inhibition of the leukotriene E4 (LTE4)-induced contraction of guinea pig tracheal spirals at 5 uM concentration. The class given is functional. To be noted: Trachea. The procedure, abridged: as §1
The species named for assay [6] is Cavia porcellus. Kind of assay: Percent inhibition of the leukotriene E4 (LTE4)-induced contraction of guinea pig tracheal spirals at 1 uM concentration. In kind it is functional. As to conditions: Trachea. The procedure, abridged:
as §1

Assay [7] is filed under the species Cavia porcellus. Kind of assay: Percent inhibition of the leukotriene D4 (LTD4)-induced contraction of guinea pig tracheal spirals at 5 uM concentration. The class given is functional. To be noted: Trachea. The procedure, abridged:
as §1

The species entered for assay [8] is Cavia porcellus. Nature of the assay: Percent inhibition of the leukotriene D4 (LTD4)-induced contraction of guinea pig tracheal spirals at 10 uM concentration; NS means data was not statistically significant. In kind it is functional. To be noted: Trachea. The procedure, abridged:
as §1

For assay [9], the species on record is Cavia porcellus. Kind of assay: Percent inhibition of the leukotriene E4 (LTE4)-induced contraction of guinea pig tracheal spirals at 10 uM concentration; NS means data was not statistically significant. As to conditions: Trachea.
Assay [10] is filed under the species Cavia porcellus. Nature of the assay: Percent inhibition of the leukotriene E4 (LTE4)-induced contraction of guinea pig tracheal spirals at 1 uM concentration. To be noted: Trachea.
Assay [11] is filed under the species Cavia porcellus. Kind of assay: Percent inhibition of the leukotriene E4 (LTE4)-induced contraction of guinea pig tracheal spirals at 50 uM concentration; NS means data was not statistically significant. In kind it is functional. To be noted: Trachea. The procedure, abridged:
as §1

For assay [12], the species on record is Cavia porcellus. Nature of the assay: Percent inhibition of the leukotriene E4 -induced contraction of guinea pig tracheal spirals at 1 uM concentration. To be noted: Trachea. In kind it is functional. In outline:
as §1

The species named for assay [13] is Cavia porcellus. Nature of the assay: Percent inhibition of the leukotriene E4 -induced contraction of guinea pig tracheal spirals at 10 uM concentration. To be noted: Trachea. In kind it is functional. The procedure, abridged:
as §1

Assay [14] is filed under the species Cavia porcellus. Nature of the assay: Percent inhibition of the leukotriene D4 (LTD4)-induced contraction of guinea pig tracheal spirals at 50 uM concentration. In kind it is functional. As to conditions: Trachea. In outline:
as §1

Assay [15] is filed under the species Cavia porcellus. Nature of the assay: Percent inhibition of the leukotriene E4 (LTE4)-induced contraction of guinea pig tracheal spirals at 10 uM concentration; NS means data was not statistically significant. To be noted: Trachea. In kind it is functional. The procedure, abridged: as §1
The test system of assay [16] is Cavia porcellus. Nature of the assay: Compound (50 mg/kg, intraperitoneally) was tested in spontaneously breathing, conscious guinea pigs challenged with aerosolized LTD4 (30-min pretreatment). In kind it is functional.
The species named for assay [17] is Cavia porcellus. Kind of assay: Percent inhibition of the leukotriene D4 (LTD4)-induced contraction of guinea pig tracheal spirals at 4 uM concentration. The class given is functional. To be noted: Trachea. The procedure, abridged: as §1
The species named for assay [18] is Cavia porcellus. Nature of the assay: Percent inhibition of the leukotriene D4 (LTD4)-induced contraction of guinea pig tracheal spirals at 4 uM concentration; NS means data was not statistically significant. The class given is functional. As to conditions: Trachea. In outline:
as §1

For assay [19], the species on record is Cavia porcellus. Kind of assay: Percent inhibition of the leukotriene E4 (LTE4)-induced contraction of guinea pig tracheal spirals at 50 uM concentration. The class given is functional. To be noted: Trachea. The procedure, abridged:
as §1

Assay [20] is filed under the species Cavia porcellus. Nature of the assay: Percent inhibition of the leukotriene E4 (LTE4)-induced contraction of guinea pig tracheal spirals at 10 uM concentration. In kind it is functional. As to conditions: Trachea. The procedure, abridged: as §1
For assay [21], the species on record is Cavia porcellus. Kind of assay: Percent inhibition of the leukotriene D4 (LTD4)-induced contraction of guinea pig tracheal spirals at 10 uM concentration; NS meana data was not statistically significant. The class given is functional. As to conditions: Trachea. The procedure, abridged: as §1
For assay [22], the species on record is Cavia porcellus. Nature of the assay: Percent inhibition of the leukotriene E4 (LTE4)-induced contraction of guinea pig tracheal spirals at 10 uM concentration; NS means data was not statistically significant. In kind it is functional. To be noted: Trachea. In outline:
as §1

The structures appear in SMILES notation.

For orientation: inhibition means the relative decrease from the control value, in per cent.

Take `CCCc1c(OCc2ccc(C(=O)O)cc2OC)ccc(C(C)=O)c1O`: the Kb in assay [1] came to 360 nM. In addition, the Protection in [2] amounted to 19%. The same compound gave an inhibition at 10 µM in assay [3] of 99%. For the compound `C=C(C)Cc1c(OCc2ccc(C(=O)O)cc2OC)ccc(C(C)=O)c1O`, the Kb in [4] amounted to 1640 nM. The compound also displayed an inhibition at 5 µM in assay [5] of 82%. The inhibition at 1 µM in [6] is 35%. Besides, the Protection in assay [2] turned out to be 30%. The compound `CCC(C)c1c(OCc2ccc(C(=O)O)cc2OC)ccc(C(C)=O)c1O` (stereo unspecified) gave an inhibition at 5 µM in [7] of 85%. In assay [3], at 10 µM the inhibition was 100%. In the case of `CCCc1c(OCCCCc2nnn[nH]2)ccc(C(C)=O)c1O` [TOMELUKAST], the Kb in assay [1] came out at 180 nM. In addition, in assay [2], the Protection amounted to 49%. Turning to `COc1cc(C(=O)O)ccc1COc1ccc2c(C)cc(=O)oc2c1`, in assay [8], the inhibition entry was “Not statistically significant”.

In the case of `CCCc1c(NC(=O)c2ccc(C(=O)O)cc2OC)ccc(C(C)=O)c1O`, the inhibition result in assay [9] was “Not statistically significant”. Regarding `CCCc1c(OCc2ccc(/C=C/C(=O)O)cc2)ccc(C(C)=O)c1O`, in assay [4], the Kb stood at 570 nM. Also, the Protection in assay [2] is on record as 34%. In assay [10], this compound had an inhibition at 1 µM of 48%. As for `COc1cc(C(=O)O)ccc1COc1ccc(C(C)=O)c(O)c1CCCC(=O)O`, the inhibition entry in [11] is “Not statistically significant”. On to `COc1cc(C(=O)O)ccc1COc1ccc(C(C)=O)c(O)c1Cc1ccccc1`, for which the inhibition at 1 µM in assay [12] came to 39%. Further, in [13], the inhibition at 10 µM worked out at 100%. Regarding `CCCc1ccccc1OCc1ccc(C(=O)O)cc1OC`, in assay [14], the inhibition at 50 µM stood at 81%. Further, the inhibition at 10 µM in assay [3] is 25%. `CCCc1cc2c(C)cc(=O)oc2cc1OCc1ccc(C(=O)O)cc1OC`: in assay [15], the inhibition entry is “Not statistically significant”.

In assay [7], `C/C=C(\c1ccccc1)c1c(OCc2ccc(C(=O)O)cc2OC)ccc(C(C)=O)c1O` had an inhibition at 5 µM of 24%.

In turn, `COc1cc(C(=O)O)ccc1COc1ccc(C(C)=O)c(O)c1CC(C)C` yielded an inhibition at 1 µM in assay [6] of 22%. In the case of `CCCc1c(OCc2ccc(C(=O)O)cc2OC)ccc2c(C)cc(=O)oc12`, the Protection in [16] was found to be 27%. In [3], this compound yielded an inhibition at 10 µM of 78%. This compound also came in with an inhibition at 4 µM in assay [17] of 44%. With `CCCc1c(OCc2ccc(C(=O)O)c(OC)c2)ccc(C(C)=O)c1O`, the inhibition entry in assay [18] was “Not statistically significant”. Moreover, the inhibition at 10 µM in assay [3] came out at 44%. Turning to `CCCc1c(OCc2ccc(C(=O)O)cc2OC)ccc(C(N)=O)c1O`, the inhibition at 50 µM in assay [19] turned out to be 86%. Moreover, in assay [3], the inhibition at 10 µM came to 72%. Consider `CCCc1c(OCc2ccc(C(=O)O)cc2F)ccc(C(C)=O)c1O`, for which, in assay [4], the Kb was found to be 520 nM. The Protection in assay [16] stood at 18%; in [2], 0%. This compound also showed an inhibition at 10 µM in [3] of 99%. `CCCC(=O)N(Cc1ccc(C(=O)O)cc1OC)c1ccc(C(C)=O)c(O)c1`: the inhibition entry in assay [9] is “Not statistically significant”. The same measure, in the same setting: for `CCCc1c(N(Cc2ccc(C(=O)O)cc2OC)C(C)=O)ccc(C(C)=O)c1O` the value was “Not statistically significant”. Regarding `CCCN(Cc1ccc(C(=O)O)cc1OC)c1ccc(C(C)=O)c(O)c1`, in assay [20], the inhibition at 10 µM was 24%. This compound also had an inhibition at 50 µM in assay [19] of 35%. Consider `COc1cc(C(=O)O)ccc1COc1ccc(C(C)=O)c(O)c1`, for which the inhibition result in [21] is “Not statistically significant”. Regarding `CCCc1c(OCc2ccc(C(=O)O)cc2OC)ccc(C(=O)Oc2ccccc2)c1O`, in assay [22], the inhibition result was “Not statistically significant”.

These data come from ChEMBL document CHEMBL1124444, “Hydroxyacetophenone-derived antagonists of the peptidoleukotrienes” (1989).
